In ChEMBL document CHEMBL3112453, “Novel lung adenocarcinoma and nuclear factor-kappa B (NF-κB) inhibitors: synthesis and evaluation of lantadene congeners” (Eur J Med Chem, 2014):

Assays:
A549 [1] = test: Cytotoxicity against human A549 cells after 48 hrs by MTT assay; format: functional, cell-based
In short: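 A549 cells grown in RPMI with 5% FBS and 1% penicillin-streptomycin. Seeded at 4000 cells/well, attached overnight, then exposed to compound at 0.01–100 µmol for 48 h. MTT added for 4 h, formazan dissolved in DMSO, absorbance read at 570 nm. Mean of at least three independent experiments, each in triplicate.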

A549 [2] = test: Cytotoxicity against human A549 cells transfected with NF-kappaB assessed as reduction of cell viability relative to control; format: cell-based; set-up: concentration or dose not given beside the values
[3] = Inhibition of TNF-alpha-induced NF-kappaB (unknown origin) activation transfected in human A549 cells after 7 hrs by bright-glo luciferase reporter gene assay; format: cell-based
In short: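 A549 cells co-transfected with pNF-κB-Luc and pSV-β-galactosidase (internal control) using lipofectamine. Medium changed at 6 h, cells cultured a further 6 h, then given TNF-α 15 ng/ml and compound together for 7 h. Read-out is Bright-Glo luciferase, corrected for background and viability and expressed relative to TNF-α-only cells. IC50 from a variable-slope sigmoidal fit.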

[4] = biological target: T1, Inhibitor of nuclear factor kappa-B kinase subunit beta (Homo sapiens, UniProt O14920); test: Inhibition of FLAG-tagged human recombinant IKKbeta phosphorylation expressed in baculovirus infected insect Sf9 cells after 1 hr by luminescence assay
T1 sequence (O14920 whole entry): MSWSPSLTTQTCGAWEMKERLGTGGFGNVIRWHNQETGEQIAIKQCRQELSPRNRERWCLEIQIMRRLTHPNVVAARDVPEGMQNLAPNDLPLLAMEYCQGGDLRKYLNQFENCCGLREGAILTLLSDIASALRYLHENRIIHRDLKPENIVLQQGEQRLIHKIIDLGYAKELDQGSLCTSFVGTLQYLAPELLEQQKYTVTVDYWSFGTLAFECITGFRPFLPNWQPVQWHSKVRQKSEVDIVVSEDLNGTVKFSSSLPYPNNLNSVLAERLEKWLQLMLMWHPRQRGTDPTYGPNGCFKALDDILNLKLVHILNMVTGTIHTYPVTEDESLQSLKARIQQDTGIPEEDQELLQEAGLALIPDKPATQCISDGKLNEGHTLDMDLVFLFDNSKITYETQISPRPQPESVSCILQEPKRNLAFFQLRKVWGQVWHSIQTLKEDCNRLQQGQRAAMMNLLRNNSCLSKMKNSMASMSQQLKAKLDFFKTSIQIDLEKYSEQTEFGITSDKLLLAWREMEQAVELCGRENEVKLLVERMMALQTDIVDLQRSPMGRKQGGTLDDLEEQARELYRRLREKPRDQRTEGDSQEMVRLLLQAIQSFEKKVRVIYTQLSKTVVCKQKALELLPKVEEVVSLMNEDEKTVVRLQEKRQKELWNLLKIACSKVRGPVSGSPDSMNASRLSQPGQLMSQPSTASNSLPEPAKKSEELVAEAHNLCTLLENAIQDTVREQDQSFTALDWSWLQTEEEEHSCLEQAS
In short: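 Kinase reaction ran 1 h at room temperature with bacterially expressed GST-IkBα substrate and 500 nmol ATP, in 25 mmol/l HEPES pH 7.5, 10 mmol/l Mg acetate, 1 mmol DTT, 0.01% BSA and 0.01% Tween20. Stopped with equal volume Kinase-Glo, 10 min RT, then luminescence of remaining ATP read.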

[5] = Metabolic stability in 80% human plasma assessed as compound remaining at 5 mg/ml measured at 60 mins by HPLC analysis; format: ADME, cell-free; settings: read-out: Stability
In short: (§1)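 Human plasma at 80%, diluted with isotonic phosphate buffer pH 7.4, 37 °C in a water bath. Compound stock is 5 mg/ml in THF, diluted 1:10 into the plasma. Samples were taken at 0, 15, 30, 60 and 120 min, quenched in ACN, centrifuged 5 min, and the supernatant analysed by HPLC for ester remaining.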

[6] = Chemical stability in simulated gastric fluid assessed as compound remaining at 5 mg/ml at pH 2 measured at 12 hrs by HPLC analysis; format: physicochemical; settings: read-out: Stability
In short: (§2)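 Stability in simulated gastric fluid, HCl buffer pH 2, 37 °C in a water bath. Compound stock is 5 mg/ml in THF, diluted 1:10 into buffer. Samples were taken at 0, 2, 5, 8 and 12 h, diluted with ACN and analysed by HPLC. % remaining = peak area at each time / peak area at 0 min × 100.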

[7] = Chemical stability in simulated gastric fluid assessed as compound remaining at 5 mg/ml at pH 2 measured at 2 hrs by HPLC analysis; format: physicochemical; settings: read-out: Stability; in short: as §2
[8] = Chemical stability in simulated gastric fluid assessed as compound remaining at 5 mg/ml at pH 2 measured at 8 hrs by HPLC analysis; format: physicochemical; settings: read-out: Stability; in short: as §2
[9] = Metabolic stability in 80% human plasma assessed as compound remaining at 5 mg/ml measured at 15 mins by HPLC analysis; format: ADME, cell-free; settings: read-out: Stability; in short: as §1
[10] = Metabolic stability in 80% human plasma assessed as compound remaining at 5 mg/ml measured at 30 mins by HPLC analysis; format: ADME, cell-free; settings: read-out: Stability; in short: as §1
[11] = Metabolic stability in 80% human plasma assessed as compound remaining at 5 mg/ml measured at 120 mins by HPLC analysis; format: ADME, cell-free; settings: read-out: Stability; in short: as §1
[12] = Chemical stability in simulated gastric fluid assessed as compound remaining at 5 mg/ml at pH 2 measured at 5 hrs by HPLC analysis; format: physicochemical; settings: read-out: Stability; in short: as §2

| SMILES | IC50 [3] | IC50 (A549 [1]) | Activity (A549 [2]) | also measured |
| --- | --- | --- | --- | --- |
| CC1(C)C[C@@H](O)[C@]2(C(=O)O)CC[C@]3(C)C(=CC[C@@H]4[C@@]5(C)CC[C@H](O)C(C)(C)[C@@H]5CC[C@]43C)[C@@H]2C1 | > 10 µmol | > 10 µmol | < 5% |  |
| CC(C)=CC(=O)O[C@@H]1CC(C)(C)C[C@H]2C3=CC[C@@H]4[C@@]5(C)CCC(=O)C(C)(C)[C@@H]5CC[C@@]4(C)[C@]3(C)CC[C@@]12C(=O)O | 1.56 µmol | 1.19 µmol | < 5% |  |
| CC(=O)O[C@H]1CC[C@]2(C)[C@H]3CC=C4[C@@H]5CC(C)(C)C[C@@H](OC(=O)C=C(C)C)[C@]5(C(=O)O)CC[C@@]4(C)[C@]3(C)CC[C@H]2C1(C)C | 2.32 µmol | 4.9 µmol | < 5% |  |
| CC(C)=CC(=O)O[C@@H]1CC(C)(C)C[C@H]2C3=CC[C@@H]4[C@@]5(C)CC[C@H](OC(=O)/C=C/c6ccccc6)C(C)(C)[C@@H]5CC[C@@]4(C)[C@]3(C)CC[C@@]12C(=O)O | 0.42 µmol | 0.08 µmol | < 5% | IC50 [4]: 0.94 µmol; remaining at 1 h, 5 mg/ml [5]: 48.1%; remaining at 12 h, 5 mg/ml [6]: 81%; remaining at 2 h, 5 mg/ml [7]: 97.2%; remaining at 8 h, 5 mg/ml [8]: 87.6%; remaining at 0.25 h, 5 mg/ml [9]: 74.7%; remaining at 0.5 h, 5 mg/ml [10]: 55.5%; remaining at 2 h, 5 mg/ml [11]: 39.2%; remaining at 5 h, 5 mg/ml [12]: 92.5% |
| CC1(C)C[C@@H](OC(=O)/C=C/c2ccccc2)[C@]2(C(=O)O)CC[C@]3(C)C(=CC[C@@H]4[C@@]5(C)CCC(=O)C(C)(C)[C@@H]5CC[C@]43C)[C@@H]2C1 | 2.42 µmol | 3.64 µmol | < 5% |  |
| CC(=O)O[C@H]1CC[C@]2(C)[C@H]3CC=C4[C@@H]5CC(C)(C)C[C@@H](OC(C)=O)[C@]5(C(=O)O)CC[C@@]4(C)[C@]3(C)CC[C@H]2C1(C)C | > 10 µmol | > 10 µmol | < 5% |  |
| COC(=O)[C@@]12CC[C@]3(C)C(=CC[C@@H]4[C@@]5(C)CC[C@H](O)C(C)(C)[C@@H]5CC[C@]43C)[C@@H]1CC(C)(C)C[C@H]2O | > 10 µmol | > 10 µmol | < 5% |  |
| C/C=C(\C)C(=O)O[C@@H]1CC(C)(C)C[C@H]2C3=CC[C@@H]4[C@@]5(C)CC/C(=N\O)C(C)(C)[C@@H]5CC[C@@]4(C)[C@]3(C)CC[C@@]12C(=O)O | > 10 µmol | > 10 µmol | < 5% |  |
| CC(C)=CC(=O)O[C@@H]1CC(C)(C)C[C@H]2C3=CC[C@@H]4[C@@]5(C)CC/C(=N\O)C(C)(C)[C@@H]5CC[C@@]4(C)[C@]3(C)CC[C@@]12C(=O)O | > 10 µmol | > 10 µmol | < 5% |  |
| COC(=O)[C@@]12CC[C@]3(C)C(=CC[C@@H]4[C@@]5(C)CCC(=O)C(C)(C)[C@@H]5CC[C@]43C)[C@@H]1CC(C)(C)C[C@H]2O | > 10 µmol | > 10 µmol | < 5% |  |
| CC1(C)C[C@@H](O)[C@]2(C(=O)O)CC[C@]3(C)C(=CC[C@@H]4[C@@]5(C)CCC(=O)C(C)(C)[C@@H]5CC[C@]43C)[C@@H]2C1 | 6.42 µmol | > 10 µmol | < 5% |  |
| CC1(C)C[C@@H](OC(=O)c2ccccc2)[C@]2(C(=O)O)CC[C@]3(C)C(=CC[C@@H]4[C@@]5(C)CCC(=O)C(C)(C)[C@@H]5CC[C@]43C)[C@@H]2C1 | > 10 µmol | > 10 µmol | < 5% |  |
| C/C=C(/C)C(=O)O[C@@H]1CC(C)(C)C[C@H]2C3=CC[C@@H]4[C@@]5(C)CCC(=O)C(C)(C)[C@@H]5CC[C@@]4(C)[C@]3(C)CC[C@@]12C(=O)O [LANTADENE A] | 1.06 µmol | 2.84 µmol | < 5% |  |
| C/C=C(/C)C(=O)O[C@@H]1CC(C)(C)C[C@H]2C3=CC[C@@H]4[C@@]5(C)CC[C@H](O)C(C)(C)[C@@H]5CC[C@@]4(C)[C@]3(C)CC[C@@]12C(=O)O [Reduced Lantadene A] | 0.98 µmol | 0.79 µmol | < 5% | IC50 [4]: 2.62 µmol |
| CC(C)=CC(=O)O[C@@H]1CC(C)(C)C[C@H]2C3=CC[C@@H]4[C@@]5(C)CC[C@H](O)C(C)(C)[C@@H]5CC[C@@]4(C)[C@]3(C)CC[C@@]12C(=O)O [Reduced Lantadene B] | 1.02 µmol | 0.43 µmol | < 5% | IC50 [4]: 4.24 µmol |

Now from value to compound, other results behind:

| IC50 [3] | SMILES | IC50 (A549 [1]) | Activity (A549 [2]) | also measured |
| --- | --- | --- | --- | --- |
| 2.8 µmol | C/C=C(\C)C(=O)O[C@@H]1CC(C)(C)C[C@H]2C3=CC[C@@H]4[C@@]5(C)CC[C@H](OC(C)=O)C(C)(C)[C@@H]5CC[C@@]4(C)[C@]3(C)CC[C@@]12C(=O)O | 5.42 µmol | < 5% |  |
| 5.04 µmol | C/C=C(\C)C(=O)O[C@@H]1CC(C)(C)C[C@H]2C3=CC[C@@H]4[C@@]5(C)CC[C@H](OC(=O)c6ccccc6)C(C)(C)[C@@H]5CC[C@@]4(C)[C@]3(C)CC[C@@]12C(=O)O | 7.36 µmol | < 5% |  |
| 4.64 µmol | CC(C)=CC(=O)O[C@@H]1CC(C)(C)C[C@H]2C3=CC[C@@H]4[C@@]5(C)CC[C@H](OC(=O)c6ccccc6)C(C)(C)[C@@H]5CC[C@@]4(C)[C@]3(C)CC[C@@]12C(=O)O | 7.2 µmol | < 5% |  |
| 4.18 µmol | C/C=C(\C)C(=O)O[C@@H]1CC(C)(C)C[C@H]2C3=CC[C@@H]4[C@@]5(C)CC[C@H](OC(=O)c6ccccc6Cl)C(C)(C)[C@@H]5CC[C@@]4(C)[C@]3(C)CC[C@@]12C(=O)O | 6.8 µmol | < 5% |  |
| 3.7 µmol | CC(C)=CC(=O)O[C@@H]1CC(C)(C)C[C@H]2C3=CC[C@@H]4[C@@]5(C)CC[C@H](OC(=O)c6ccccc6Cl)C(C)(C)[C@@H]5CC[C@@]4(C)[C@]3(C)CC[C@@]12C(=O)O | 6.52 µmol | < 5% |  |
| 0.56 µmol | C/C=C(\C)C(=O)O[C@@H]1CC(C)(C)C[C@H]2C3=CC[C@@H]4[C@@]5(C)CC[C@H](OC(=O)/C=C/c6ccccc6)C(C)(C)[C@@H]5CC[C@@]4(C)[C@]3(C)CC[C@@]12C(=O)O | 0.12 µmol | < 5% | IC50 [4]: 1.2 µmol; remaining at 1 h, 5 mg/ml [5]: 46.8%; remaining at 12 h, 5 mg/ml [6]: 76.6%; remaining at 2 h, 5 mg/ml [7]: 96.4%; remaining at 8 h, 5 mg/ml [8]: 84.7%; remaining at 0.25 h, 5 mg/ml [9]: 74.2%; remaining at 0.5 h, 5 mg/ml [10]: 54.7%; remaining at 2 h, 5 mg/ml [11]: 36.8%; remaining at 5 h, 5 mg/ml [12]: 90.7% |
| > 10 µmol | CC1(C)C[C@@H](OC(=O)c2ccccc2Cl)[C@]2(C(=O)O)CC[C@]3(C)C(=CC[C@@H]4[C@@]5(C)CCC(=O)C(C)(C)[C@@H]5CC[C@]43C)[C@@H]2C1 | > 10 µmol | < 5% |  |
